# Source: PubChem (The Scripps Research Institute Molecular Screening Center)
# The list is not random: actives were taken first. Their share in the collection is about 3.9%.
# OX1R antag-1 – OX1R (human) antagonism | O43613 | 1.8% of 330,000 active | inhibition, % at 6.6 µM | OX1R-expressing cells, FRET antagonist read-out; in the data active = inhibition mostly above about 38%, no sharp cut-off; inactive = mostly below about 40%;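 also: 0% = agonist challenge alone and 100% = reference antagonist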
# TAAR1 antag – human TAAR1 antagonism | inhibition, % at 3 µM | AID 624466 | Q96RJ0 | CHO RD-HGA16 TAAR1, Fluo-8 calcium fluorescence, antagonist | 1.5% of 360,000 active;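 active = inhibition above a per-plate cutoff, the mean inhibition of test compounds on that plate plus 3 SD, cut at about 49% in these data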;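 also: 0% = DMSO plus EC80 beta-PEA response and 100% = DMSO alone without agonist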
# Target sequence (Q96RJ0 whole entry, looked up): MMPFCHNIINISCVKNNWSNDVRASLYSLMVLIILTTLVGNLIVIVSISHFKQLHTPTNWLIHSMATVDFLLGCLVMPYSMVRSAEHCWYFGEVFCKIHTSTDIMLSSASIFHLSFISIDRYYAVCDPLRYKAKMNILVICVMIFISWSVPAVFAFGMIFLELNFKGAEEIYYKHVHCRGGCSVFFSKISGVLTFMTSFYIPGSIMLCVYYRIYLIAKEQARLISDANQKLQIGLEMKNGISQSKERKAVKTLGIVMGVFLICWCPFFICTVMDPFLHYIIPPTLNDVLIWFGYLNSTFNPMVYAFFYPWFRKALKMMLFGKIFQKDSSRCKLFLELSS
#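 Test system – hTAAR1-expressing CHO RD-HGA16 cells, Gα16-coupled · Also added – β-PEA at EC80 concentration, post-compound challenge · Compound – 3 µM, single point · Incubation – dye loading 75 min at 37 °C, then 30 min room temperature · Measured by – Fluo-8 intracellular calcium dye fluorescence, real-time kinetic reads · Benchmarks – vehicle and agonist controls · Replicates – singlicate, one well per test compound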
# OX1R antag-2 – blocks the human orexin 1 receptor. CHO/OX1R cells, Fluo-8 calcium fluorescence, orexin A. inhibition, % at 5 µM. 0.43% of 330,000 active. AID 434989;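 active = inhibition above its plate's threshold, mean inhibition of all tested compounds on the plate plus 3 SD, cut at about 37% in these data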;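 also: 0% = orexin A challenge wells and 100% = SB-334867-A antagonist wells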
# TAAR1 ag – agonists of human TAAR1; 0.99% of 360,000 active; AID 624467; activation, % at 3 µM; CHO RD-HGA16 TAAR1, Fluo-8 calcium fluorescence; vehicle wells 0%, saturating PEA agonist 100%; Q96RJ0;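 active = activation above the mean activation of all test compounds in the run plus 3 SD, cut at about 38% in these data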
#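 Signal – calcium-sensitive Fluo-8 signal, excitation 470-495, emission 515-575 nm · System – RD-HGA16 (CHO) cells co-expressing Gα16 and hTAAR1 · Incubation – 17-24 h seeding, 75 min 37 °C dye, 30 min RT · Compound dosing – 3 µM single concentration · Repeats – no replicates (n 1)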
# CHO parental Ca – signal in parental CHO cells, OX1R antagonist counter-screen; parental CHO-K1, ATP-induced calcium, Fluo-8 fluorescence; inhibition, % at 5.6 µM; 0.63% of 330,000 active; AID 463079;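 active = inhibition above that plate's mean sample inhibition plus 3 SD, cut at about 26% in these data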;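 also: 0% = ATP-challenged DMSO wells and 100% = DMSO wells without ATP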
#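 Material: Parental CHO cells | Reagent: ATP | Compound dosing: Single nominal dose of 5.6 µM per compound | Detection: Intracellular calcium via Fluo-8 no-wash fluorescent dye | Read-out: % inhibition of ATP-induced calcium mobilization | Benchmarks: Low control ATP plus DMSO, high control DMSO only | Replicates: Singlicate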
# * = called active by the depositor; . = no result given.
SMILES,OX1R antag-1,TAAR1 antag,OX1R antag-2,TAAR1 ag,CHO parental Ca
COc1ccc(OCC(=O)NNC(=O)C2CCN(c3ncnc4sc(C)c(C)c34)CC2)cc1,6,29,-23,10,-14
CCN(CC(=O)Nc1c(F)cccc1F)C(=O)C(C)SCc1nc2sc(C)c(C)c2c(=O)[nH]1 (centres undefined),67*,-7,-15,3,-14
CC(Oc1cccc(Cl)c1)C(=O)Nc1ccc(S(=O)(=O)NC2=NCCCCC2)cc1 (centres undefined),5,13,7,40*,11
CC(=O)NC1CC2CCCC(C1)N2C(=O)Nc1c(C)cccc1C (centres undefined),.,-15,.,2,.
O=C(Nc1cc(Cl)ccc1O)c1snnc1-c1ccccc1,46*,31,45,6,30
O=C(Nc1ccccc1C(=O)N1CCOCC1)c1ccc(F)cc1,18,6,-14,8,9
Cc1ccc(S(=O)(=O)N2CCCC2CNC(=O)c2ccc(F)c(F)c2)cc1 (centres undefined),70*,-18,16,-1,-25
Cc1ccccc1CN1CCN(C(=O)[C@H]2O[C@@H](n3cnc4c(N)ncnc43)[C@H](O)[C@@H]2O)CC1,.,10,.,0,.
Cc1cc(C)cc(NC(=O)c2cccc(N3C(=O)C4C5C=CC(C5)C4C3=O)c2)c1 (centres undefined),.,-23,.,0,.
CC(C)C[C@H]1CN(CCCC[C@H]2CNC(=O)C(=O)N2CC2CCCCC2)C(=O)C(=O)N1Cc1ccccc1,.,-8,.,2,.
CC(=O)N1CCC(=NNc2ccc(S(N)(=O)=O)cc2[N+](=O)[O-])CC1,51,-4,2,0,2
Cc1cc(SCn2nnc3ccccc3c2=O)nc2ccccc12,18,-29,1,5,-11
O=[N+]([O-])c1ccc(CN2CC(N3CCC(Cc4ccccc4)CC3)CS2(=O)=O)cc1 (centres undefined),.,47,.,4,.
O=C1c2ccccc2S(=O)(=O)c2cc(C(=O)N3CCC(O)CC3)ccc21,75*,-5,-3,4,1
COc1ccc2[nH]c3c(c2c1)CCN1C(=O)N([C@@H](C)C(=O)NC2CCCCC2C)C(=O)[C@]31C (some centres undefined),47*,-15,-3,-1,-17
O=C(Nc1ccc2c(c1)OCCO2)C(C1CC1)N1CCN(c2ccc(C(F)(F)F)cn2)CC1 (centres undefined),.,-12,.,0,.
C=CCOc1ccc(C=CC(=O)c2c(O)c(OC)c(OC)c(OC)c2OC)cc1,.,69*,.,2,.
Cn1cc(CN2CCCC(CO)(Cc3ccccc3)C2)c2ccccc21 (centres undefined),25,-11,-23,6,-24
CCc1nn(-c2ccccc2)c2c1-c1cc(OC)c(OC)cc1C1(N2)C(=O)Nc2ccccc21 (centres undefined),11,-8,-16,-1,-24
COC(=O)[C@]12C[C@H](CC(=O)NCCC(C)C)C(=O)N(Cc3ccc4c(c3)OCO4)C1=C[C@H](COCc1ccccc1)O[C@@H]2C,.,-32,.,-2,.
COc1cc(-c2ccc3oc(-c4ccsc4)cc(=O)c3c2)cc(OC)c1OC,67*,50*,9,9,-20
COC(=O)[C@@]12OC[C@]34[C@H]([C@@H](O)[C@@H]1O)[C@@]1(C)C(=O)C(O[C@@H]5OC(CO)[C@@H](O)[C@@H](O)[C@@H]5O)=C[C@@H](C)[C@@H]1C[C@H]3OC(=O)[C@H](OC(=O)/C=C(\C)C(C)(C)OC(C)=O)[C@@H]24 (some centres undefined),11,.,-12,.,-7
O=C1[C@H](Cc2ccccc2)NCCCC[C@@H](c2ccc(Cl)cc2)N1Cc1ccc(Cl)cc1,.,14,.,41*,.
N#CC1=C(N)SC(N)=C(C#N)C1c1ccc(C(F)(F)F)cc1,17,.,-2,.,15
COc1cc(/C=C(\C#N)c2nc3ccccc3[nH]2)c([N+](=O)[O-])cc1OCc1ccccc1,50,54*,-4,9,-7
SMILES,OX1R antag-1,TAAR1 antag,OX1R antag-2,TAAR1 ag,CHO parental Ca
CSCCC(NC(=O)COc1ccccc1)C(=O)OC(C)C(=O)Nc1ccccc1C (centres undefined),18,-14,-34,-1,1
O=c1c(Br)c(N2CCCCC2)cnn1-c1ccccc1,33,4,-19,12,-16
CCn1c2ccccc2c2cc(/C=N/NC(=O)c3ccccc3)ccc21,92*,9,67*,17,-22
COc1ccc([C@H]2N[C@]3(CCCN(Cc4ccc(Cl)cc4)C3=O)[C@H]3C(=O)N(Cc4ccccc4)C(=O)[C@@H]23)cc1,.,19,.,4,.
CCN(CC)C(=O)c1ccc(S(=O)(=O)N2CCC(c3nc4ccccc4s3)CC2)cc1,37*,24,35,10,14
COC(=O)CCC[C@H](C)[C@@H](NS(=O)(=O)c1ccc(C)cc1)C(C)(C)C,.,-16,.,-2,.
O=C(CCCCC(=O)NN=Cc1ccccc1O)NN=Cc1ccccc1O,.,54*,.,44*,.
CC(C)c1ccc(C(=O)NC(=S)NCc2cccnc2)cc1,23,-5,-10,12,-7
COC(=O)C1(Cc2ccc3c(c2)CCC3)Cc2ccc3c(c2C1=O)CCC3 (centres undefined),.,-8,.,0,.
CN1CCN(C(=O)c2ccc3c(c2)S(=O)(=O)c2ccccc2C3=O)CC1,76*,-15,-7,2,-8
COc1ccc(OC)c(CCNC(=O)c2ccccc2NC(=O)C2=C(C)OCCS2)c1,19,8,-27,0,-20
O=C(Nc1ccc2c(c1)OCO2)c1cc(-c2ccc(O)cc2)on1,18,-12,-13,6,39*
C=CCN1C(=O)c2ccc(C(=O)N(C)CC(=O)Nc3ccc(OCC)c(OCC)c3)cc2C1=O,27,-19,-5,1,39*
Cn1c(=O)c2c(nc(C(O)c3ccccc3)n2C)n(C)c1=O (centres undefined),.,8,.,0,.
COc1cccc(C(=O)N[C@H](C(=O)N2CCC[C@H]2C(=O)NC2CCCC2)c2ccccc2)c1,.,-12,.,1,.
Cc1ccc(CNC(=O)c2nnc(Cc3ccc(Cl)cc3)o2)cc1,9,-42,-4,7,44*
CC(C)=C(C#N)c1nc2ccccc2s1,9,17,74*,13,50*
CN(CC(=O)Nc1ccc(Cl)cc1)C(=O)c1cccc(S(=O)(=O)N2CCN(Cc3ccccc3)CC2)c1,36,50*,32,18,37*
Cc1nn(-c2ccccc2)c(C)c1NC(=O)COC(=O)c1ccc(S(=O)(=O)C(F)F)cc1,12,49*,-31,16,-13
COc1ccccc1N1CCN(c2ccc(N3C(=O)CCC3=O)cc2[N+](=O)[O-])CC1,54,9,11,5,57*
Cc1ccccc1OCCOC(=O)c1ccc(S(=O)(=O)N2CCCC2)cc1,9,30,11,4,30*
CC(=O)c1c(C)[nH]c(C(=O)OCC(=O)NNC(=O)c2ccc([N+](=O)[O-])cc2)c1C,21,7,-13,5,-8
CC(=O)Nc1cccc(-c2csc(Nc3ccccn3)n2)c1,61*,-1,-10,4,-12
Cc1cccc(OCC(=O)Nc2ccc3oc(=O)ccc3c2)c1C,15,21,2,3,50*
Cc1ncc(CO)c(/C=N/NC(=O)c2cc3c(s2)CCCC3)c1O,50*,-6,-20,3,-12
